Assay results taken from ChEMBL document CHEMBL3272032, “Antifolate studies. Activities of 40 potential antimalarial compounds against sensitive and chlorguanide triazine resistant strains of folate-requiring bacteria and Escherichia coli” (J Med Chem, 1977).
The source made the active and inactive calls. No cut-off for these calls is given here.

How the values were obtained:
Plasmodium berghei [1] = test: Antimalarial activity against Plasmodium berghei infected in sc dosed mouse assessed as active dose required to increase of 100% in mean survival time; assay type: functional; settings: read-out: MED
How it was run: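 Mice received a standard blood-induced P. berghei inoculum and were then treated with one subcutaneous dose of compound suspended in peanut oil. The minimum active dose is the lowest dose that raised mean survival time by 100%.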

[2] = Antibacterial activity against chlorguanide triazine-resistant Pediococcus cerevisiae ATCC 808 assessed as reduction in growth; assay type: functional
How it was run: (§1)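 Folate-requiring strains grown in medium with folic acid, 0.002 µg/ml for S. faecium and 0.001 µg/ml for L. casei; P. cerevisiae given folinic acid, 0.001 µg/ml. Resistant substrains came from serial transfer in rising chlorguanide triazine, and the most resistant were used. Compounds tested up to 1000 µg/ml, or 100 µg/ml when supply was limited. Growth read as Klett turbidity; IC50 is the µM concentration giving 50% growth inhibition.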

Enterococcus faecium [3] = test: Antibacterial activity against sensitive Streptococcus faecium ATCC 8043 assessed as reduction in growth in presence of 0.002 ug/ml folic acid; assay type: functional, organism-based
How it was run: (§2)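 Folate-requiring strains in the medium of the earlier assay method. Folic acid was 0.002 μg/ml for S. faecium and 0.001 μg/ml for L. casei. Turbidity read on a Klett-Summerson colorimeter. IC50 is the micromolar concentration reducing growth to 50% of control. Top concentration was 1000 μg/ml, or 100 μg/ml if supply was limited.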

Enterococcus faecium [4] = test: Fold increase in resistance, ratio of IC50 for chlorguanide triazine-resistant Streptococcus faecium ATCC 8043 to IC50 for sensitive Streptococcus faecium ATCC 8043; assay type: functional
How it was run: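 Resistant S. faecium substrain raised by serial transfer in increasing chlorguanide triazine. IC50 (µM, 50% growth inhibition by turbidity) was found for resistant and parent strains in folic acid (0.002 µg/ml) medium. Fold increase taken as IC50 resistant / IC50 sensitive.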

Escherichia coli [5] = test: Antibacterial activity against sensitive Escherichia coli ATCC 10536 assessed as reduction in growth; assay type: functional, organism-based
How it was run: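 Growth inhibition in Sahyun et al. medium plus 0.6% acid-hydrolyzed casein. Growth read as turbidity on a Klett-Summerson photoelectric colorimeter. IC50 is the micromolar concentration giving 50% growth inhibition. Top concentration was 1000 μg/ml, or 100 μg/ml when compound was limited.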

Pediococcus [6] = test: Antibacterial activity against sensitive Pediococcus cerevisiae ATCC 808 assessed as reduction in growth in presence of 0.001 ug/ml folinic acid; assay type: functional
How it was run: (§3)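 P. cerevisiae grown with folinic acid at 0.001 μg/ml in the earlier-described medium. Turbidity read on a Klett-Summerson colorimeter. IC50 is the micromolar concentration reducing growth to 50% of control. Top concentration was 1000 μg/ml, or 100 μg/ml when supply was limited.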

[7] = Antibacterial activity against sensitive Pediococcus cerevisiae ATCC 808 assessed as reduction; assay type: functional; how it was run: as §3
Escherichia coli [8] = test: Antibacterial activity against sensitive Escherichia coli ATCC 10536 assessed as reduction in growth in presence of p-aminobenzoic acid; assay type: functional, organism-based
How it was run: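 Reversal test. Drug inhibition was challenged with PABA in Sahyun et al. medium plus 0.6% acid-hydrolyzed casein. Growth read as turbidity on a Klett-Summerson colorimeter. Scored as reversal or nonreversal of the drug inhibition.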

Plasmodium berghei [9] = test: Antimalarial activity against Plasmodium berghei infected in sc dosed mouse assessed as dose required to survivors for period of 60 days; assay type: functional
How it was run: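 Mice infected with a blood-induced P. berghei inoculum were given one subcutaneous dose in peanut oil. Survivors at 60 days counted as cured. The minimum curative dose is the lowest dose that cured any mouse.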

Pediococcus [10] = test: Fold increase in resistance, ratio of IC50 for chlorguanide triazine-resistant Pediococcus cerevisiae ATCC 808 to IC50 for sensitive Pediococcus cerevisiae ATCC 808; assay type: functional
How it was run: (§4)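 Resistant substrains were made by serial transfer in rising concentrations of cycloguanil, and the most resistant isolate of each organism was used. Both strains were assayed turbidimetrically under identical conditions. FIR = IC50 of the resistant strain divided by IC50 of the sensitive parent.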

Lacticaseibacillus casei [11] = test: Antibacterial activity against sensitive Lactobacillus casei ATCC 7469 assessed as reduction in growth in presence of 0.001 ug/ml folic acid; assay type: functional, organism-based; how it was run: as §2
Lacticaseibacillus casei [12] = test: Antibacterial activity against chlorguanide triazine-resistant Lactobacillus casei ATCC 7469 assessed as reduction in growth; assay type: functional, organism-based; how it was run: as §1
Lacticaseibacillus casei [13] = test: Antibacterial activity against sensitive Lactobacillus casei ATCC 7469 assessed as reduction; assay type: functional, organism-based; how it was run: as §1
Lacticaseibacillus casei [14] = test: Antibacterial activity against chlorguanide triazine-resistant Lactobacillus casei ATCC 7469 assessed as reduction in growth in presence of 0.001 ug/ml folic acid; assay type: functional, organism-based; how it was run: as §1
Lacticaseibacillus casei [15] = test: Fold increase in resistance, ratio of IC50 for chlorguanide triazine-resistant Lactobacillus casei ATCC 7469 to IC50 for sensitive Lactobacillus casei ATCC 7469; assay type: functional; how it was run: as §4
Enterococcus faecium [16] = test: Antibacterial activity against chlorguanide triazine-resistant Streptococcus faecium ATCC 8043 assessed as reduction in growth; assay type: functional, organism-based; how it was run: as §1
Enterococcus faecium [17] = test: Antibacterial activity against sensitive Streptococcus faecium ATCC 8043 assessed as reduction in growth; assay type: functional, organism-based; how it was run: as §1
Enterococcus faecium [18] = test: Antibacterial activity against chlorguanide triazine-resistant Streptococcus faecium ATCC 8043 assessed as reduction in growth in presence of 0.002 ug/ml folic acid; assay type: functional, organism-based; how it was run: as §1

SMILES | minimal effective dose (Plasmodium berghei [1]) [mg/kg] | IC50 [2] [µM] | inhibition (Enterococcus faecium [3]) | Ratio IC50 (Enterococcus faecium [4]) | IC50 (Escherichia coli [5]) [µM] | inhibition (Pediococcus [6]) | IC50 [7] [µM] | inhibition (Escherichia coli [8]) | MCD (Plasmodium berghei [9]) [mg/kg] | Ratio IC50 (Pediococcus [10]) | inhibition (Lacticaseibacillus casei [11]) | IC50 (Lacticaseibacillus casei [12]) [µM] | IC50 (Lacticaseibacillus casei [13]) [µM] | inhibition (Lacticaseibacillus casei [14]) | Ratio IC50 (Lacticaseibacillus casei [15]) | IC50 (Enterococcus faecium [16]) [µM] | IC50 (Enterococcus faecium [17]) [µM] | inhibition (Enterococcus faecium [18])
CCc1ccc(N2C(N)=NC(N)=NC2(C)C)cc1 | 320 | > 355 | inactive | >9700 | 1900 | inactive | 42.6 | Active | >640 | >8 | inactive | 291 | 27.3 | inactive | 11 | > 350 | 0.036 | 
Nc1ccc(S(=O)(=O)c2ccc(N)cc2)cc1 [DAPSONE] | 20 | > 400 |  |  | 137 | Active | 105 | inactive | 40 | >4 | Active | 75 | 314 |  | 0.24 | > 4000 | > 4000 | 
Nc1ccc(S(=O)(=O)Nc2nccs2)cc1 [SULFATHIAZOLE] | 40 |  |  |  | 7.8 |  | > 3900 | inactive | 160 |  |  | > 3900 | > 3900 |  |  | > 3900 | > 3900 | 
Cc1ccccc1-c1nc2c(N)nc(N)nc2nc1N | 40 | 44 | inactive | 113 | 209 | inactive | 8.5 | Active | 320 | 5 | inactive | 1.9 | 68 |  | 0.03 | 124 | 1.1 | 
CCN(CC)CCNc1nc(Nc2ccc(Cl)c(Cl)c2)nc2ccccc12 |  | 8.2 | Active | 2 | 11 | Active | 6.5 | Active |  | 1 | Active | 5 | 12 |  | 0.4 | 61 | 31 | 
CC1(C)N=C(N)N=C(N)N1OCc1ccc(Cl)c(Cl)c1 [CLOCIGUANIL] | 2.5 | 8.2 | inactive | 3800 | 7 | inactive | 0.14 | Active | 20 | 59 | inactive | 3.1 | 0.057 |  | 54 | 3.4 | 0.0009 | 
NC1(C(=O)O)CCCC1 [CYCLOLEUCINE] | > 640 |  |  |  | > 7700 |  | > 7700 |  | >640 |  |  | > 7700 | > 7700 |  |  | > 7700 | > 7700 | 
COc1nccnc1NS(=O)(=O)c1ccc(N)cc1 [SULFALENE] | 40 |  |  |  | 13.5 |  | > 3600 | inactive | 160 |  |  | 8200 | 8200 |  | 1 | > 3600 | > 3600 | 
Nc1nc(=O)c2c([nH]1)NCC(CCNc1ccc(C(=O)[O-])cc1)N2.[Na+] (configuration not stated) | > 640 |  | inactive | 800 |  |  | > 2900 |  | >640 |  | inactive | 0.2 | 6 | inactive | 0.03 | 7.2 | 0.009 | inactive
CCN(CC)CCCC(C)Nc1ccnc2cc(Cl)ccc12 (configuration not stated) [CHLOROQUINE] | 20 | 2500 | Active | 1 |  | Active | 2500 |  | 80 | 1 | Active | 6000 | 6400 |  | 1 | 7500 | 6600 | 
O=C(NO)c1ccc(C(=O)NO)cc1 | 320 |  | Active | 3 | > 5000 |  | > 5000 |  | 640 |  | Active | 3000 | 2600 | Active | 1 | > 5000 | 1700 | Active
Nc1nc(N)c2c(ccc3cc(Br)ccc32)n1 | 640 | 0.3 | inactive | 117 | 4.8 | inactive | 0.04 | Active | >640 | 7.5 | inactive | 0.06 | 1 | inactive | 0.06 | 0.7 | 0.006 | inactive
Nc1ccc(S(=O)(=O)Nc2ncccn2)cc1 [SULFADIAZINE] | 160 |  |  |  | 12 |  | > 4000 | inactive | 640 |  |  | > 4000 | > 4000 |  |  | > 4000 | > 4000 | 
CCOC(=O)c1cnc(S)nc1O | 40 |  |  |  | > 5000 |  | > 5000 |  | 320 |  | Active | 574 | 3000 |  | 0.19 | > 5000 | > 5000 | 
CCN(CC)CCNc1nc(C(Cl)(Cl)Cl)nc2cc(Cl)ccc12 | 160 | 35 | Active | 0.9 | 50 | Active | 32 | Active | 320 | 1 | Active | 8 | 30 |  | 0.27 | 67 | 76 | 
COc1cc(NC(C)CCCN)c2ncccc2c1 (configuration not stated) [PRIMAQUINE] | 40 | 540 | Active | 3 |  | Active | 580 |  | 160 | 1 | Active | 1300 | 630 |  | 2 | 3000 | 1200 | 
